# Calls of active or inactive are those of the source. No cut-off for these calls is given here.
# Experiments:
# [1] = test system: Leishmania mexicana; assay: Antileishmanial activity against Leishmania mexicana WHO-MOHM/B2/82/BELZ promastigote at 40 ug/mL by XTT assay; format: functional, organism-based
# In short: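 Promastigotes of L. mexicana (WHO-MOHM/B2/82/BELZ), cultured by established protocols, in a colorimetric growth assay; read-out is reduction of the tetrazolium salt XTT to a water-soluble formazan. Compounds tested at 40 µg/mL.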
# [2] = test system: Plasmodium falciparum; assay: Antiplasmodial activity against chloroquine-resistant Plasmodium falciparum W2; format: functional, organism-based
# [3] = test system: Trypanosoma cruzi; assay: Antitrypanosomal activity against Trypanosoma cruzi Tulahuen at 50 ug/mL by beta-galactosidase assay; format: functional, organism-based
# In short: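 A transgenic T. cruzi expressing β-galactosidase (Tulahuen strain, clone C4) was used. Growth of the intracellular stage was read from cleavage of the colorimetric substrate chlorophenol red-β-D-galactoside. Compounds tested at 50 µg/mL.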
# [4] = test system: Vero; assay: Cytotoxicity against african green monkey Vero cells after 4 hrs by MTT assay; format: cell-based; settings: Chlorocebus sabaeus
SMILES,Activity [1],IC50 [2] [µM],Activity [3],IC50 [4] [µM]
O=c1c(O[C@@H]2O[C@@H](CO)[C@H](O)[C@H]2O)c(-c2cc(O)c(O)c(O)c2)oc2cc(O)cc(O)c12,inactive,27.8,inactive,–
CC(=O)OC[C@@H]1O[C@@H](Oc2c(-c3cc(O)c(O)c(O)c3)oc3cc(O)cc(O)c3c2=O)[C@H](O)[C@H]1OC(C)=O,inactive,–,inactive,456
Oc1cc(O)c2c(c1)O[C@H](c1ccc(O)c(O)c1)[C@H](O)C2 [(-)-EPICATECHIN],–,> 50,–,184
O=C(Oc1cc(O)cc2oc(-c3ccc(O)c(O)c3)c(O[C@@H]3O[C@@H](CO)[C@H](O)[C@H]3O)c(=O)c12)c1cc(O)c(O)c(O)c1,inactive,14.5,inactive,86.5
CC(=O)O[C@@H]1[C@@H](O)[C@H](Oc2c(-c3cc(O)c(O)c(O)c3)oc3cc(O)cc(O)c3c2=O)O[C@H]1CO,inactive,–,inactive,–

# — ChEMBL document CHEMBL1157951, “Weakly antimalarial flavonol arabinofuranosides from Calycolpus warszewiczianus” (J Nat Prod, 2006)
